Consider three compounds from ChEMBL document CHEMBL1955854, “New retinoid derivatives as back-ups of Adarotene” (Bioorg Med Chem, 2012).

The subject of data set [1] is A-431. The data set can be described thus: Antiproliferative activity against human A431 cells incubated for 24 hrs drug exposure measured after 48 hrs of recovery by sulforhodamine B assay. It counts as functional, cell-based.
Data set [2] concerns A-431. The data set can be described thus: Antitumor activity against human A431 cells xenografted in nude CD1 mouse assessed as tumor volume inhibition at 37 mg/kg, po administered qd 3 times per week for 2 weeks relative to control. It counts as functional. The following applies: A-431, 336 h, read-out: TGI. The method in brief: (§1)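 A431 epidermoid carcinoma cells (5 × 10⁶) from in vitro culture were injected s.c. into the right flank of CD1 nude mice on day 0, with 8 mice per group. Dosing began on day 3, at tumors of about 50 mm³, on a qdx3/wx2w schedule. Vehicle was 10% DMSO, 9% HPBCD and 14.4% PEG1000 in water. Tumor diameters were measured twice weekly by caliper, and TVI% was taken versus the vehicle group (Mann–Whitney).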

Data set [3] in a line: Solubility in water. It counts as physicochemical. The note with it: buffer.
Data set [4] deals with A-431. The data set can be described thus: Antitumor activity against human A431 cells xenografted in nude CD1 mouse assessed as tumor volume inhibition at 37 mg/kg, ip administered qd 3 times per week for 2 weeks relative to control. In kind it is functional. The note with it: A-431, ip, 336 h, route intraperitoneal, read-out: TGI. The gist of the method: as §1
A general note: Xenograft models place foreign cells or tissue in a host animal.

Data set [5] can be described thus: Chemical stability in aqueous buffer containing 5% DMSO and 5% tween 80 at pH 1.2 assessed as compound recovery in anoxic conditions after 12 hrs by UPLC analysis. The note with it: pH 1.2, 12 h. In kind it is physicochemical. The gist of the method: (§2)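 Stability at 37 °C in aqueous buffer with 5% DMSO and 5% Tween 80 at pH 1.2, 6.8 or 7.4; percent recovery by HPLC/UPLC on BEH C18 column, water+0.1% TFA/acetonitrile gradient from 40% to 95% acetonitrile over 8 min, room temperature.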

Data set [6] has as its system Mus musculus. In words: Toxicity in nude CD1 mouse xenografted with human A431 cells assessed as body weight loss at 37 mg/kg, ip administered qd 3 times per week for 2 weeks. The arrangement: dose 37 mg/kg, route intraperitoneal. The following applies: in vivo, 336 h. It counts as organism-based, A-431. The method in brief: (§3)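 CD1 nude mice bore s.c. A431 xenografts (5 × 10⁶ cells, right flank, 8 mice per group). Dosing started on day 3 on a qdx3/wx2w schedule, in vehicle of 10% DMSO, 9% HPBCD and 14.4% PEG1000 in water. Mice were weighed daily, and BWL% = 100 − (mean body weight day x / mean body weight day 1 × 100), with day 1 the first treatment day. The maximum BWL is reported.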

Data set [7] can be described thus: Chemical stability in aqueous buffer containing 5% DMSO and 5% tween 80 at pH 7.4 assessed as compound recovery in anoxic conditions after 6 hrs by UPLC analysis. In kind it is physicochemical. The note with it: read-out: Stability. The method in brief: as §2
The subject of data set [8] is NCI-H460. The data set can be described thus: Antiproliferative activity against human NCI-H460 cells incubated for 24 hrs drug exposure measured after 48 hrs of recovery by sulforhodamine B assay. In kind it is functional, cell-based.
Data set [9] in a line: Chemical stability in aqueous buffer containing 5% DMSO and 5% tween 80 at pH 1.2 assessed as compound recovery in anoxic conditions after 3 hrs by UPLC analysis. It counts as physicochemical. The following applies: read-out: Stability. The method in brief: as §2
Data set [10] can be described thus: Chemical stability in aqueous buffer containing 5% DMSO and 5% tween 80 at pH 6.8 assessed as compound recovery in anoxic conditions after 24 hrs by UPLC analysis. It counts as physicochemical. The note with it: read-out: Stability. The gist of the method:
as §2

A short description of data set [11]: Chemical stability in aqueous buffer containing 5% DMSO and 5% tween 80 at pH 7.4 assessed as compound recovery in anoxic conditions after 24 hrs by UPLC analysis. It counts as physicochemical. The note with it: read-out: Stability. The gist of the method: as §2
Data set [12] deals with Mus musculus. The data set can be described thus: Toxicity in nude CD1 mouse xenografted with human A431 cells assessed as body weight loss at 37 mg/kg, po administered qd 3 times per week for 2 weeks. In kind it is organism-based, A-431. On the set-up: dose 37 mg/kg, route oral. The note with it: in vivo, 336 h. The gist of the method:
as §3

The subject of data set [13] is Mus musculus. In words: Toxicity in nude CD1 mouse xenografted with human A431 cells assessed as body weight loss at 40 mg/kg, ip administered qd 3 times per week for 2 weeks. In kind it is organism-based, A-431. On the set-up: dose 40 mg/kg, route intraperitoneal. The following applies: in vivo, 336 h. The method in brief:
as §3

Data set [14] deals with Plasma. The data set can be described thus: Prodrug conversion in mouse plasma assessed as drug concentration at 1 hr. It counts as ADME, cell-free. The method in brief: (§4)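 Prodrugs already shown stable at pH 1.2, 6.8 and 7.4 were incubated in murine plasma and sampled over time up to 6 h. A parallel incubation used murine plasma pretreated with the esterase inhibitor PMSF (phenylmethyl sulfonyl fluoride).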

The subject of data set [15] is Plasma. In words: Prodrug conversion in mouse plasma assessed as drug concentration at 6 hrs. It counts as ADME, cell-free. The gist of the method:
as §4

Data set [16] deals with Plasma. The data set can be described thus: Prodrug conversion in mouse plasma assessed as drug concentration at 3 hrs. In kind it is ADME, cell-free. The method in brief:
as §4

For data set [17], the system named is A-431. In words: Antitumor activity against human A431 cells xenografted in nude CD1 mouse assessed as tumor volume inhibition at 40 mg/kg, po administered qd 3 times per week for 2 weeks relative to control. In kind it is functional. The note with it: A-431, 336 h, read-out: TGI. The gist of the method:
as §1

Data set [18] deals with A-431. In words: Antitumor activity against human A431 cells xenografted in nude CD1 mouse assessed as tumor volume inhibition at 40 mg/kg, ip administered qd 3 times per week for 2 weeks relative to control. The note with it: A-431, ip, 336 h, route intraperitoneal, read-out: TGI. In kind it is functional. The method in brief:
as §1

The subject of data set [19] is Plasma. The data set can be described thus: Prodrug conversion in mouse plasma assessed as drug concentration at 0.5 hrs. In kind it is ADME, cell-free. The gist of the method:
as §4

The subject of data set [20] is Plasma. In words: Prodrug conversion in mouse plasma assessed as drug concentration at 6 hrs in presence of esterase inhibitor PMSF. It counts as ADME, cell-free. The method in brief: as §4
Data set [21] relates to Mus musculus. The data set can be described thus: Toxicity in nude CD1 mouse xenografted with human A431 cells assessed as body weight loss at 40 mg/kg, po administered qd 3 times per week for 2 weeks. The arrangement: dose 40 mg/kg, route oral. In kind it is organism-based, A-431. The following applies: in vivo, 336 h. The gist of the method:
as §3

Data set [22] concerns Mus musculus. The data set can be described thus: Toxicity in nude CD1 mouse xenografted with human NCI-H460 NSCLC cells assessed as body weight loss at 25 mg/kg, po administered qd 3 times per week for 2 weeks. On the set-up: dose 25 mg/kg, route oral. In kind it is organism-based. The note with it: in vivo, 336 h. The method in brief: (§5)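 CD1 nude mice given s.c. right-flank NCI-H460 (3 × 10⁶) or A431 (5 × 10⁶) cells from culture on day 0; eight mice per group. Dosing began day 3 at ~50 mm³ tumors; vehicle 10% DMSO, 9% HPBCD, 14.4% PEG1000 in water. Diameters taken biweekly by caliper; mice weighed daily, maximum BWL% reported; Mann–Whitney versus vehicle.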

The test system of data set [23] is Mus musculus. In words: Toxicity in nude CD1 mouse xenografted with human NCI-H460 NSCLC cells assessed as body weight loss at 13 mg/kg, iv administered qd 3 times per week for 2 weeks. It counts as organism-based. The arrangement: dose 13 mg/kg, route intravenous. The following applies: in vivo, 336 h. The method in brief:
as §5

Data set [24] is described as follows: Toxicity in po dosed nude CD1 mouse xenografted with human A431 cells assessed as mortality administered qd 3 times per week for 2 weeks. The note with it: in vivo. In kind it is organism-based, A-431.
Data set [25] deals with NCI-H460. In words: Antitumor activity against human NCI-H460 cells xenografted in nude CD1 mouse assessed as tumor volume inhibition at 13 mg/kg, iv administered qd 3 times per week for 2 weeks relative to control. In kind it is functional. The note with it: NCI-H460, 336 h, read-out: TGI. The gist of the method: as §5
Data set [26] concerns A-431. In words: Antitumor activity against human A431 cells xenografted in nude CD1 mouse assessed as tumor volume inhibition at 25 mg/kg, po administered qd 3 times per week for 2 weeks relative to control. It counts as functional. The note with it: A-431, 336 h, read-out: TGI. The gist of the method: as §5
Data set [27] deals with NCI-H460. In words: Antitumor activity against human NCI-H460 cells xenografted in nude CD1 mouse assessed as tumor volume inhibition at 25 mg/kg, po administered qd 3 times per week for 2 weeks relative to control. It counts as functional. The following applies: NCI-H460, 336 h, read-out: TGI. The method in brief: as §5
Data set [28] in a line: Toxicity in iv dosed nude CD1 mouse xenografted with human A431 cells assessed as mortality administered qd 3 times per week for 2 weeks. The following applies: in vivo. It counts as organism-based, A-431.
Data set [29] deals with Mus musculus. The data set can be described thus: Toxicity in nude CD1 mouse xenografted with human A431 cells assessed as body weight loss at 25 mg/kg, po administered qd 3 times per week for 2 weeks. On the set-up: dose 25 mg/kg, route oral. In kind it is organism-based, A-431. The following applies: in vivo, 336 h. The gist of the method: as §5

For orientation: IC50 means the midpoint of a concentration-inhibition curve. Higher therefore signals weaker potency in that assay. As for `Cl.O=C(O)/C=C/c1ccc(-c2ccc(OC(=O)NCCN3CCOCC3)c(C34CC5CC(CC(C5)C3)C4)c2)cc1`, the IC50 amounted to 1400 nM in the data set on A-431 [1] and 920 nM with NCI-H460 [8]. In addition, the inhibition in vivo at 37 mg/kg in the data set with A-431 [2] came out at 0%; with A-431 [4], 21%. Moreover, in data set [3], the solubility result is “Insoluble”. Further, the Stability result in data set [5] is “Stable”. In addition, the Activity with Mus musculus [6] and in the data set with Mus musculus [12] was 0% in each case. In addition, the remaining at 6 h in [7] was over 99%. For the same compound, the remaining at 3 h in data set [9] was over 99%. For the same compound, the remaining at 24 h is over 99% in data set [10] and 85% in data set [11].
Take `Cl.O=C(O)/C=C/c1ccc(-c2ccc(OC(=O)N3CCC(N4CCCCC4)CC3)c(C34CC5CC(CC(C5)C3)C4)c2)cc1`: the IC50 with A-431 [1] and with NCI-H460 [8] was over 10000 nM in each case. For the same compound, the Activity in the data set on Mus musculus [13] is recorded as 0%; with Mus musculus [21] it was 4%. In addition, the Drug metabolism was 100% in the data set with Plasma [14]; 100% with Plasma [15]; 100% in the data set with Plasma [16]; 100% in the data set on Plasma [19]; 4.13% in the data set on Plasma [20]. Further, the solubility result in [3] was “Insoluble”. Also, the results for the inhibition in vivo at 40 mg/kg with A-431 [17] and with A-431 [18] were 22% and 26%, respectively. Further, in [5], the Stability result was “Stable”. For the same compound, in data set [9], the remaining at 3 h was over 99%. In addition, the remaining at 24 h in data set [10] and in [11] was over 99% in each case.
For `O=C(O)/C=C/c1ccc(-c2ccc(O)c(C34CC5CC(CC(C5)C3)C4)c2)cc1` [ADAROTENE], the IC50 worked out at 120 nM in the data set with A-431 [1] and 200 nM in the data set with NCI-H460 [8]. In addition, the Activity with Mus musculus [22] turned out to be 9%; with Mus musculus [23], 8%; in the data set on Mus musculus [29], 12%. In addition, the solubility result in data set [3] is given as “Insoluble”. The MTD at 336 h in data set [24] turned out to be 25 mg/kg; in data set [28], 13 mg/kg. Besides, the inhibition in vivo at 13 mg/kg in the data set with NCI-H460 [25] was determined as 37%. Also, the values for the inhibition in vivo at 25 mg/kg in the data set on A-431 [26] and in the data set with NCI-H460 [27] were 36% and 34%, respectively. Besides, in data set [5], the Stability entry is “Stable”. For the same compound, the remaining at 3 h in data set [9] was over 99%. Moreover, the remaining at 24 h in [10] and in data set [11] was over 99% in each case.
